# Rows were chosen to be rich in hits. Some 9% of all compounds tested hit in one or more screens of this group.
# mHtt clearance: mutant huntingtin protein clearance. AID 853. hit rate 0.42% among 47,000. HeLa Exon1htt(103Q)mCFP, aggregate imaging; zero = plate's median compound well. inhibition, % at 1.5 µM;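 active = inhibition of aggregate fluorescence above about 70%, also judged a hit by eye on the cell image, limit read from the data, passing the limit was not always enough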;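 note: cells exposed to compound for three days before fixation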
# AP complement: alternative pathway complement inhibition, orthogonal assay | Human serum alternative complement pathway, LPS-coated ELISA, C3 deposition; tested in compound mixtures | inhibition, % at 5 µM | hit rate 0.08% among 62,000 | AID 1235;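 active = inhibition above 30% in each of the two pooled mixtures holding the compound, so the lower value exceeds 30%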
#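 Assay system: human serum alternative complement pathway, C3 deposition on LPS-coated wells; Dosing: 5 µM per compound in ten-compound mixtures; Detection: Anti-C3 ELISA, OD 450 nm; Buffer or medium: Mg2+-EGTA GVB++ buffer containing human serum at 1:15 dilution; Timing: 1 h at 37 °C; Replication: two different pools per compound.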
# M1 antag: blocks the rat M1 muscarinic receptor response to acetylcholine; hit rate 3.4% among 64,000; B-score at 10 µM; CHO-M1 cells, Fluo-4 calcium, ACh EC80 antagonist mode; active compounds read low; AID 628; P08482;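 active = calcium fluorescence response, raw or row-and-column corrected B-score, differing from the plate sample mean either way at a set confidence level, mostly lower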
# M1 ag: agonists of M1 muscarinic receptor; hit rate 3% among 64,000; CHO-M1 cells, Fluo-4 calcium fluorescence, agonist mode; active compounds read high; B-score at 10 µM; AID 626;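 active = fluorescence rise, raw or as B-score row- and column-corrected plate score, outside the 99.7% band of its plate's samples, either direction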
# D1 mod: allosterically modulates the human D1 dopamine receptor; HEK293 D1, CRE-luciferase, dopamine EC30 potentiation; actives deviate in either direction; B-score at 10 µM; hit rate 5.9% among 58,000; P21728;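 active = luminescence count or its row- and column-corrected plate score outside the 99.7% band of the plate's sample wells, on either side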
# Target sequence (P21728 whole entry, looked up): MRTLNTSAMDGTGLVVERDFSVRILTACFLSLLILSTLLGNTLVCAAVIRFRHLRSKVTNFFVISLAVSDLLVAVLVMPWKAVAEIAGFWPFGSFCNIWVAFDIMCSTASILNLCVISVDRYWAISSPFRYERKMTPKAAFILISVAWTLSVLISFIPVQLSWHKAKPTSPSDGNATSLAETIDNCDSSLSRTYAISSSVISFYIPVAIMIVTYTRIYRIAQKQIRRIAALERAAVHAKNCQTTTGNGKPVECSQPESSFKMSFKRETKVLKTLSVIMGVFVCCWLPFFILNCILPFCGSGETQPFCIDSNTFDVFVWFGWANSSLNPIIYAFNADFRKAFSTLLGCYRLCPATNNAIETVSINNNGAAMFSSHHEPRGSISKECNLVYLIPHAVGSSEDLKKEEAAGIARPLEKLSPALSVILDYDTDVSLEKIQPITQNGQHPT
# D1 mod confirm: D1 receptor (human) allosteric modulation, confirmed. hit rate 88% among 2,200. luminescence at 10 µM. HEK293 D1 CRE-luciferase, dopamine EC30 potentiation; active compounds read high. shares compounds with D1 mod. AID 642;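 active = luminescence in either of two replicates above the same-plate mean plus 3 SD of the low-dose dopamine control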
# D1 ag no DA: activates D1 CRE-luciferase signal without dopamine present; shares compounds with D1 mod; hit rate 0.8% among 1,900; HEK293 D1 CRE-luciferase, luminescence, no dopamine; active compounds read high; luminescence at 10 µM; in the data active = luminescence above about 3900
# Isoprot counter: alters isoproterenol CRE-luciferase response in HEK293 cells; HEK293 D1 CRE-luciferase, isoproterenol EC30 counter-screen; calls only at 10 µM; shares compounds with D1 mod; hit rate 63% among 2,200;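 active = luminescence in either replicate above plate mean of wells with a partly effective reference agonist dose plus 3 SD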;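 note: isoproterenol raises cAMP through native beta-adrenoceptor Gs so signal bypasses D1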
# A number is an active result; - = inactive; . = no result shown; + = active, no number.
SMILES,mHtt clearance,AP complement,M1 antag,M1 ag,D1 mod,D1 mod confirm,D1 ag no DA,Isoprot counter
N#CC1=C(N)S[C@H](C(=O)C23CC4CC(CC(C4)C2)C3)[C@H]1c1ccncc1,-,-,-,-,12,12784,-,+
CC1CCCN(c2ncnc3c2cnn3-c2ccc(Cl)cc2)C1 (centres undefined),.,-,-,-,.,.,.,.
N#CC(C(=O)OC1CCCCC1)c1nc2ccccc2nc1N1CCCCC1 (centres undefined),-,-,-,-,-,.,.,.
c1ccc2[nH]c(CN3CCN(c4ncnc5c4oc4ccccc45)CC3)nc2c1,-,-,-,-,9.6,14816,.,+
O=S(=O)(Nc1cc(Cl)ccc1N1CCCCC1)c1cccs1,.,-,-,-,29,7016,-,-
Cc1noc(C)c1COC(=O)c1ccccc1Oc1ccccc1,-,-,-,-,6.1,8776,-,+
CCCOc1ccc2oc(=O)c3c(c2c1)CCCN3C(=O)CN1CCN(C(=O)c2ccco2)CC1,.,-,-,-,-,.,.,.
CC(C)(C)C1=Nn2c(nnc2C2CCCCC2)SC1,-,.,-,-,24,19908,-,+
CCOc1ccc(C(C)=O)cc1COc1ccc(-n2cnnn2)cc1,.,-,-,-,5.9,15484,-,+
Nc1nc(Nc2ccc(Cl)cc2Cl)nc(C(F)(F)F)n1,.,-,-,-,11,13920,.,+
O=C(Nc1ccc(Cc2ccc(NC(=O)C3CC3)c(O)c2)cc1O)C1CC1,.,-,-,-,-,.,.,.
COCCn1c(C2CCCCC2)nc2sc3ccccc3c(=O)c2c1=O,-,-,-,-,3.4,10064,.,-
COc1ccc(NC(=O)CSc2nc3ccccc3c(=O)n2-c2ccc3c(c2)OCO3)c(OC)c1,-,-,-,-,3.9,8076,-,+
CC(C)Sc1nc2c(c(=O)n1C)SC(C)C2 (centres undefined),.,-,-,-,3.4,8852,-,-
CSc1nncc(-c2ccc(F)c(F)c2)n1,-,-,-,-,4.4,11748,-,-
O=C(O)c1ccc(Br)c(S(=O)(=O)N2CCCC2)c1,-,-,-,-,-,.,.,.
CS(=O)(=O)c1nc(-c2ccccc2)cc(C(F)(F)F)n1,.,-,-,-,4.1,6308,.,-
Cc1csc2nc(CNS(=O)(=O)c3ccc4c(c3)OCCO4)cn12,.,-,-,-,-,.,.,.
O=C(COC(=O)C1CCN(S(=O)(=O)c2cccs2)CC1)c1cc2ccccc2o1,.,-,-,-,-,.,.,.
COC(=O)c1ccc(NC(=O)C2CC(=O)N(c3ccc(C)cc3)C2)cc1 (centres undefined),-,.,.,.,.,.,.,.
O=C(Nc1c(F)c(F)c(F)c(F)c1F)C1CCCCC1,.,-,-,-,-,.,.,.
COc1ccc(C(c2sc3ncnn3c2O)N2CCN(c3ccccc3F)CC2)cc1OC (centres undefined),.,-,-,-,4.8,14444,-,+
COc1ccc(CCNC(=O)c2cnc3scc(C)n3c2=O)cc1OC,-,-,-,-,40,17580,-,+
CC(=O)N=c1sc2nc3ccccc3nc2n1N(C(C)=O)C(C)=O,.,-,-,-,2.8,8388,-,-
CCC(C(=O)Nc1cc(C)nn1-c1nc(C)cc(C)n1)c1ccccc1 (centres undefined),.,-,-,-,9.9,12296,.,+
SMILES,mHtt clearance,AP complement,M1 antag,M1 ag,D1 mod,D1 mod confirm,D1 ag no DA,Isoprot counter
CC(C)Cn1c(=O)c(C2=NS(=O)(=O)c3ccccc3N2)c(O)c2ccccc21,.,-,-,-,-,.,.,.
Cc1cccc(-n2c(=O)[nH]c3c(C(N)=O)nc(CC(C)C)nc32)c1,.,-,-,-,11,15452,-,+
Cn1c(O)c(C=Nc2ccc(Cc3ccncc3)cc2)c(=O)n(C)c1=O,.,.,-,-,.,.,.,.
N#Cc1c2c(c(NCc3ccco3)n3c1nc1ccccc13)CCC2,.,-,-,-,-,.,.,.
CSc1nncc(-c2ccc(F)cc2)n1,-,-,2.6,-,8.2,8776,.,+
c1ccc2c(c1)C(=NCC1CCCO1)NC2=NCC1CCCO1 (centres undefined),-,-,-,-,-,.,.,.
COc1ccc(-c2cc(C(F)F)n3ncc(C(=O)N4CCSCC4)c3n2)cc1,-,-,-,-,5.2,8908,-,+
O=C(O)C1CCCN1c1ncnc2ccccc12 (centres undefined),-,-,-,-,-,.,.,.
CN1C(=O)C2(C(C#N)=C(N)Oc3c2oc(CO)cc3=O)c2ccccc21 (centres undefined),-,-,-,-,8.9,-,-,-
CCOC(=O)N1CCN(C(c2ccc(F)cc2)c2sc3nc(C)nn3c2O)CC1 (centres undefined),.,-,-,-,-,.,.,.
COc1ccc(OC)c(NC(=O)CSC2=C(C#N)C(c3ccco3)C3=C(CCCC3=O)N2)c1 (centres undefined),.,.,-,-,.,.,.,.
COc1ccc(CCNC(=O)c2cccnc2)cc1OC,-,-,.,.,3.4,-,-,-
O=C(NCC1COc2ccccc2O1)Nc1ccccc1F (centres undefined),.,-,-,-,-,.,.,.
Cc1ccc(C2C3=C(CC(C)(C)CC3=O)N(CCN3CCOCC3)C3=C2C(=O)CC(C)(C)C3)cc1,-,-,.,.,-,.,.,.
COc1c(S(=O)(=O)n2nc(C)cc2C)ccc(Cl)c1Cl,.,-,-,-,3.6,12296,-,-
Cc1cc(NC(=O)c2ccccc2Oc2ccccc2)no1,.,-,-,-,6.2,9100,-,-
COc1ccc(OC)c(NC(=O)CN(c2ccc(OC)c(Cl)c2)S(C)(=O)=O)c1,.,-,-,-,4,16872,-,+
CCN(CC)CC(C)OC(=O)COc1ccc(OC)cc1 (centres undefined),-,.,.,.,.,.,.,.
Clc1ccc(-c2ccc(/C=N/Nc3cc(N4CCOCC4)nc(N4CCOCC4)n3)o2)cc1,-,.,.,.,.,.,.,.
Cc1ccc(OCC(=O)Nc2ccc(N3CCOCC3)cc2)cc1,-,-,-,-,-,.,.,.
CCC(C(=O)Nc1nnc(-c2ccco2)s1)c1ccccc1 (centres undefined),-,-,-,-,-,.,.,.
CCC(C)C(NS(=O)(=O)c1ccc(C)cc1)C(=O)NCCN1CCOCC1 (centres undefined),.,-,.,.,.,.,.,.
O=C(NCc1ccco1)c1cc2sccc2n1Cc1ccccc1,-,-,-,-,.,.,.,.
COc1ccc(N2C(=O)C3CCCN3C2c2ccc(C)o2)cc1Cl (centres undefined),-,-,-,-,-,.,.,.
Cc1cc(Nc2ccc(C)c(F)c2)n2ncnc2n1,.,-,-,-,3.3,-,-,-
Cc1c(S(=O)(=O)N2CCc3ccccc3C2)c(=O)n(C)c(=O)n1C,.,-,-,-,-,.,.,.
Cn1c(=O)c2c3c(sc2n2c(SCc4ccc5c(c4)OCO5)nnc12)COC(C)(C)C3,.,-,-,-,-,.,.,.
CCOC(=O)C1=C(C)OC(N)=C(C#N)C1c1c(C)nn(-c2ccccc2)c1Cl (centres undefined),.,-,-,-,-,.,.,.
CN(C)C(CNC(=O)c1cccnc1Sc1ccccc1)c1ccco1 (centres undefined),.,-,-,-,6.6,8824,.,+
